# According to ChEMBL document CHEMBL4138246, “Natural product inspired library synthesis - Identification of 2,3-diarylbenzofuran and 2,3-dihydrobenzofuran based inhibitors of Chlamydia trachomatis” (Eur J Med Chem, 2018):
# How the values were obtained:
# Chlamydia trachomatis [1] = assay: Antichlamydial activity against Chlamydia trachomatis serovar L2 infected in human HeLa 299 cells assessed as reduction in number of inclusion bodies measured after 44 to 48 hrs by DAPI staining-based HCS assay; format: functional, organism-based
# Method in brief: (§1)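 HeLa299 cells are seeded at 15,000/well, cultured overnight at 37 °C with 5% CO2 in RPMI with 10% FBS and 2 mM […], then infected with serovar L2 454/Bu at MOI about 0.3 in HBSS. At 1 h the inoculum is replaced with medium containing 0.5% DMSO and 1:1 serial dilutions of compound over eleven concentrations. After 44–48 h, cells are fixed in methanol for 5 min. Inclusions are stained with rabbit anti-Chlamydia antibody, a FITC secondary, and DAPI. Inclusions over 130 µm² are counted by automated imaging and expressed as % of DMSO-control inclusions. IC50 is from nonlinear regression of at least three independent experiments.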
# Chlamydia trachomatis [2] = assay: Antichlamydial activity against Chlamydia trachomatis serovar D […] infected in human HeLa 299 cells assessed as reduction in number of inclusion bodies measured after 44 to 48 hrs by DAPI staining-based HCS assay; format: functional, organism-based
# [3] = Cytotoxicity against human HeLa 299 cells assessed as cell viability at 50 uM after 48 hrs by XTT assay relative to control; format: cell-based; settings: for viability at 48 h, 50 µM: HeLa 299 cells, read-out: Activity; for Activity: 48 h, 50 µM
# Method in brief: (§2)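 HeLa299 cells are seeded at 7000/well and cultured overnight in RPMI with 10% FBS and 2 mM […] at 37 °C with 5% CO2. The medium is then swapped for phenol red-free DMEM with 0.5% DMSO, with or without compound at 25 and 50, in at least three replicate wells each, for 48 h. XTT with activation reagent is read after 2.5 h at 475 minus 660 nm, blank-corrected, and expressed as % of DMSO control.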
# Chlamydia trachomatis [4] = assay: Antichlamydial activity against Chlamydia trachomatis serovar A […] infected in human HeLa 299 cells assessed as reduction in number of inclusion bodies measured after 44 to 48 hrs by DAPI staining-based HCS assay; format: functional, organism-based
# Chlamydia trachomatis [5] = assay: Antichlamydial activity against Chlamydia trachomatis serovar L2 454/Bu infected in human HeLa 299 cells assessed as reduction in number of inclusion bodies measured after 44 to 48 hrs by DAPI staining-based HCS assay; format: functional, organism-based; method in brief: as §1
# [6] = Cytotoxicity against human HeLa 299 cells assessed as cell viability at 25 uM after 48 hrs by XTT assay relative to control; format: cell-based; settings: read-out: Activity; method in brief: as §2
# [7] = Cytotoxicity against human HeLa 299 cells assessed as reduction in cell viability at 25 uM after 48 hrs by XTT assay
# [8] = Cytotoxicity against human HeLa 299 cells assessed as reduction in cell viability after 48 hrs by XTT assay; format: cell-based; method in brief: as §2
Structure (SMILES),IC50 (Chlamydia trachomatis [1]) [nM],IC50 (Chlamydia trachomatis [2]) [nM],"viability at 48 h, 50 µM [3] [%]",IC50 (Chlamydia trachomatis [4]) [nM],IC50 (Chlamydia trachomatis [5]; read-out: IC50) [µM],IC50 (Chlamydia trachomatis [5]; read-out: pIC50 (converted)) [µM],"viability at 48 h, 25 µM [6] [%]",Activity [7],Activity [3] [%],Activity [8]
CC[C@H]1OC(=O)[C@H](C)[C@@H](O[C@H]2C[C@@](C)(OC)[C@@H](O)[C@H](C)O2)[C@H](C)[C@@H](O[C@@H]2O[C@H](C)C[C@H](N(C)C)[C@H]2O)[C@](C)(O)C[C@@H](C)CN(C)[C@H](C)[C@@H](O)[C@]1(C)O [AZITHROMYCIN],727,–,–,–,–,–,–,–,–,–
COc1ccc(-c2oc3cc(OC)ccc3c2-c2ccnc(F)c2)cc1,1810,2190,93,1340,2.7,2.73,68,–,–,–
COc1ccc(-c2oc3ccccc3c2-c2cccnc2)cc1,1000,2440,103,2630,2.4,2.44,82,–,–,–
c1ccc(C2Oc3ccccc3C2c2ccccc2)cc1 (racemic),–,–,88,–,25.4,25.4,72,–,–,–
Oc1ccc(-c2oc3cc(O)ccc3c2-c2ccnc(F)c2)cc1,–,–,< 70,–,–,–,–,Toxic,–,–
COc1cccc(C2Oc3cc(OC)ccc3C2c2ccc(F)c(F)c2)c1 (racemic),581,700,95,79,1,0.998,93,–,–,–
COc1cccc(C2Oc3ccc(F)cc3C2c2ccc(F)c(F)c2)c1 (racemic),–,–,118,–,19.8,19.9,80,–,–,–
Oc1ccc(-c2oc3ccccc3c2-c2cccc(F)c2)cc1,–,–,< 70,–,–,–,–,Toxic,–,–
COc1ccc2c(c1)OC(c1ccccc1)C2c1ccc(F)c(F)c1 (racemic; 38),–,–,–,–,23.4,23.4,84,–,102,–
COc1ccc(-c2oc3cc(OC)ccc3c2-c2ccc(F)c(F)c2)cc1,–,–,101,–,27,27,96,–,–,–
CC1COc2c(N3CCN(C)CC3)c(F)cc3c(=O)c(C(=O)O)cn1c23 (centres undefined) [OFLOXACIN],666,–,–,–,–,–,–,–,–,–
COc1ccc(-c2oc3cc(OC)ccc3c2-c2ccc(C(F)(F)F)cc2)cc1,–,–,45,–,–,–,84,–,–,Dose-dependent effect
COc1cccc(C2Oc3ccc(F)cc3C2c2ccc3c(c2)OCO3)c1 (racemic),–,–,103,–,25.8,25.8,88,–,–,–
COc1ccc(-c2oc3ccc(F)cc3c2-c2ccc(OC)cc2)cc1,–,–,99,–,15.2,15.2,82,–,–,–
Oc1ccc(-c2oc3ccccc3c2-c2cccnc2)cc1,–,–,61,–,–,–,79,–,–,Dose-dependent effect
c1ccc(COc2ccc(-c3oc4ccccc4c3-c3cccnc3)cc2)cc1,–,–,82,–,15,15,76,–,–,–
COc1cccc(-c2oc3ccc(F)cc3c2-c2ccc3c(c2)OCO3)c1,–,–,< 70,–,–,–,–,Toxic,–,–
Oc1ccc(-c2oc3cc(O)ccc3c2-c2ccc(F)cc2)cc1,–,–,42,–,–,–,105,–,–,Dose-dependent effect

Structure (SMILES),IC50 (Chlamydia trachomatis [1]) [nM],IC50 (Chlamydia trachomatis [2]) [nM],"viability at 48 h, 50 µM [3] [%]",IC50 (Chlamydia trachomatis [4]) [nM],IC50 (Chlamydia trachomatis [5]; read-out: IC50) [µM],IC50 (Chlamydia trachomatis [5]; read-out: pIC50 (converted)) [µM],"viability at 48 h, 25 µM [6] [%]",Activity [7],Activity [3] [%],Activity [8]
COc1ccc(-c2oc3cc(OC)ccc3c2-c2ccc(OC)cc2)cc1,–,–,100,–,12.8,12.8,106,–,–,–
COc1ccc(C2c3ccc(OC)cc3OC2c2ccccc2)cc1 (racemic),–,–,< 70,–,–,–,–,Toxic,–,–
COc1ccc(C2c3ccc(OC)cc3OC2c2cccc(OC)c2)cc1 (racemic),–,–,90,–,10.6,10.6,76,–,–,–
COc1ccc(-c2oc3ccccc3c2-c2ccc(OC)cc2)cc1,–,–,94,–,11.6,11.6,92,–,–,–
Fc1ccc(C2c3ccccc3OC2c2ccccc2)cc1F (racemic),–,–,87,–,27.2,27.2,75,–,–,–
COc1ccc(-c2oc3ccccc3c2-c2cccc(F)c2)cc1,–,–,84,–,22.1,22.1,79,–,–,–
N#Cc1cccc(C2c3ccccc3OC2c2ccccc2)c1 (racemic),–,–,96,–,25,25,90,–,–,–
Oc1ccc(-c2oc3ccccc3c2-c2ccnc(F)c2)cc1,–,–,52,–,–,–,90,–,–,Dose-dependent effect
Fc1cccc(C2c3cc(F)ccc3OC2c2ccccc2)c1 (racemic),–,–,84,–,24.9,24.9,83,–,–,–
Oc1ccc(-c2oc3ccccc3c2-c2ccc(O)cc2)cc1,–,–,32,–,–,–,74,–,–,Dose-dependent effect
COc1ccc(-c2oc3cc(OC)ccc3c2-c2ccc(F)cc2)cc1,–,–,< 70,–,–,–,–,Toxic,–,–
COc1ccc(-c2oc3ccccc3c2-c2ccnc(F)c2)cc1,965,2040,97,1600,2,2.04,84,–,–,–
Oc1ccc(-c2oc3ccc(F)cc3c2-c2ccnc(F)c2)cc1,–,–,53,–,–,–,107,–,–,Dose-dependent effect
COc1ccc(-c2oc3ccc(F)cc3c2-c2ccnc(F)c2)cc1,4730,5040,103,1840,4.2,4.21,90,–,–,–
COc1ccc(-c2oc3ccccc3c2-c2ccc(F)c(F)c2)cc1,–,–,96,–,8.7,8.73,90,–,–,–
COc1ccc2c(c1)OC(c1ccccc1)C2c1ccc(F)c(F)c1 (racemic; 39),–,–,–,–,–,–,–,Toxic,< 70,–
Oc1ccc(-c2oc3ccc(F)cc3c2-c2ccc(O)cc2)cc1,–,–,< 70,–,–,–,–,Toxic,–,–
